Eleven compounds from ChEMBL document CHEMBL2434910, “Investigation of 3-aryl-pyrimido[5,4-e][1,2,4]triazine-5,7-diones as small molecule antagonists of β-catenin/TCF transcription” (Bioorg Med Chem Lett, 2013) can be followed below.

Active and inactive are the calls of the source. No cut-off for these calls is given here.

Data set [1] in a line: Metabolic stability in mouse liver microsomes assessed as compound remaining at 1 uM after 60 mins by LC-MS analysis. The format is ADME, Microsome. The settings on record: read-out: Stability. The procedure, abridged: (§1)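 Compound (1 μM) incubated at 37°C with mouse liver microsomes to assess metabolic stability.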
Data set [2] can be described thus: Metabolic stability in mouse liver microsomes assessed as compound remaining at 1 uM after 30 mins by LC-MS analysis. The format is ADME, Microsome. As to conditions: read-out: Stability. The procedure, abridged:
as §1

The nature of data set [3]: Antagonist activity at Beta-catenin/TCF in rat IEC-6 cells assessed as inhibition of Wnt-3a-induced axin2 expression preincubated for 6 hrs followed by Wnt-3a induction measured after 12 hrs by qPCR analysis. The format is cell-based. The procedure, abridged:
(§2)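 IEC-6 rat intestinal epithelial cells given compound at a range of concentrations for 6 h, then recombinant mouse Wnt-3a (50 ng/mL) added for 12 h. Target transcript quantified by qPCR with gene-specific primers, normalised to U6. The Wnt-3a-stimulated level with no compound is set to 100%. IC50 taken from concentration-response; mean ± SEM reported where available.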
A general note: In qPCR the cycle at which signal appears reflects the starting amount.

The subject of data set [4] is Liver. Nature of the data set: Metabolic stability in mouse liver microsomes assessed as compound remaining at 1 uM after 3 mins by LC-MS analysis. The settings on record: 0.05 h. The format is ADME, Microsome. In short, it runs like this: as §1
A general note: Liver microsomes are vesicles of endoplasmic reticulum, rich in cytochrome P450 enzymes.

Data set [5] is described as follows: Antagonist activity at Beta-catenin/TCF in rat IEC-6 cells assessed as inhibition of Wnt-3a-induced lgr5 expression preincubated for 6 hrs followed by Wnt-3a induction measured after 12 hrs by qPCR analysis. The format is cell-based. In short, it runs like this: as §2
Data set [6] concerns Liver. Nature of the data set: Metabolic stability in mouse liver microsomes assessed as half life at 1 uM after 1 to 60 mins by LC-MS analysis. The format is ADME, Microsome. In short, it runs like this: as §1
Data set [7] is described as follows: Metabolic stability in mouse liver microsomes assessed as compound remaining at 1 uM after 10 mins by LC-MS analysis. As to conditions: read-out: Stability. The format is ADME, Microsome. In short, it runs like this: as §1
Data set [8] deals with DLD-1. Nature of the data set: Downregulation of cyclin D1 protein level in human DLD1 cells at 3 to 10 uM after 20 hrs by Western blotting analysis. The format is functional, cell-based. The procedure, abridged: (§3)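 DLD-1 colorectal cancer cells treated with compound for 20 h in the dark. β-Catenin (free and total pools) and cyclin D1 protein levels assessed by Western blot.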

Data set [9] deals with DLD-1. Nature of the data set: Downregulation of total beta-catenin protein level in human DLD1 cells at 3 to 10 uM after 20 hrs by Western blotting analysis. The format is functional, cell-based. In short, it runs like this:
as §3

For data set [10], the system named is IEC-6. Kind of data set: Antagonist activity at Beta-catenin/TCF in rat IEC-6 cells assessed as inhibition of Wnt-3a-induced axin2 expression up to 0.7 uM preincubated for 6 hrs followed by Wnt-3a induction measured after 12 hrs by qPCR analysis. The format is cell-based. The procedure, abridged:
as §2

Data set [11] has as its system IEC-6. Kind of data set: Antagonist activity at Beta-catenin/TCF in rat IEC-6 cells assessed as inhibition of Wnt-3a-induced lgr5 expression up to 0.7 uM preincubated for 6 hrs followed by Wnt-3a induction measured after 12 hrs by qPCR analysis. The format is cell-based. In short, it runs like this: as §2
Data set [12] relates to IEC-6. Kind of data set: Antagonist activity at Beta-catenin/TCF in rat IEC-6 cells assessed as inhibition of Wnt-3a-induced lgr5 expression up to 1.2 uM preincubated for 6 hrs followed by Wnt-3a induction measured after 12 hrs by qPCR analysis. The format is cell-based. The procedure, abridged:
as §2

Data set [13] has as its system IEC-6. Nature of the data set: Antagonist activity at Beta-catenin/TCF in rat IEC-6 cells assessed as inhibition of Wnt-3a-induced axin2 expression up to 1.2 uM preincubated for 6 hrs followed by Wnt-3a induction measured after 12 hrs by qPCR analysis. The format is cell-based. In short, it runs like this: as §2
In data set [14] the test system is DLD-1. Nature of the data set: Antiproliferative activity against human DLD1 cells assessed as inhibition of colony formation at 1 to 3 uM after 2 weeks by crystal violet staining-based assay. The format is functional, cell-based. The procedure, abridged:
(§4)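 Colony formation assay. DLD-1 (bi-allelic APC mutation) and RKO (no β-catenin dysregulation) colon cancer cells seeded in medium with 10% serum containing compound. Surviving colonies visualised and counted two weeks after plating. Two independent experiments per concentration, each in triplicate. Compound incubations carried out in the dark.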

Data set [15] relates to RKO. Kind of data set: Antiproliferative activity against human RKO cells assessed as inhibition of colony formation at 1 to 3 uM after 2 weeks by crystal violet staining-based assay. The format is functional, cell-based. In short, it runs like this: as §4
In data set [16] the test system is SW480. Kind of data set: Downregulation of axin2 protein level in human SW480 cells after 20 hrs by Western blotting analysis. The format is functional, cell-based. A general note: A western blot detects proteins with antibodies after separation by electrophoresis.
Data set [17] in a line: Downregulation of free beta-catenin protein level in HEK293T cells after 3 hrs by Western blotting analysis in presence of GSK3-beta antagonist SB216763 and proteasome inhibitor MG-132. The format is functional, cell-based. As to conditions: Homo sapiens; HEK-293T.
Data set [18] is described as follows: Downregulation of free beta-catenin protein level in HEK293T cells at 1 to 10 uM after 3 hrs by Western blotting analysis in presence of GSK3-beta antagonist SB216763. The format is functional, cell-based. The settings on record: Homo sapiens, HEK-293T. The procedure, abridged:
(§5)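 HEK293T cells treated with 5 μM SB216763 (GSK3β antagonist) together with various concentrations of compound, in the dark. Free and total β-catenin protein assessed by Western blot.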

For data set [19], the system named is SW480. Kind of data set: Downregulation of total beta-catenin protein level in human SW480 cells at 3 to 10 uM after 20 hrs by Western blotting analysis. The format is functional, cell-based.
Data set [20] is described as follows: Downregulation of free beta-catenin protein level in HEK293T cells after 3 hrs by Western blotting analysis in presence of dominant negative beta-TrCP. The format is functional, cell-based. As to conditions: Homo sapiens; HEK-293T.
For the next data set, the system named is HEK-293T. Nature of the data set: Effect on total beta-catenin protein level in HEK293T cells at 1 to 10 uM after 3 hrs by Western blotting analysis in presence of GSK3-beta antagonist SB216763. The format is functional, cell-based. The settings on record: Homo sapiens. In short, it runs like this:
as §5

Data set [21] deals with DLD-1. Nature of the data set: Downregulation of free beta-catenin protein level in human DLD1 cells at 3 to 10 uM after 20 hrs by Western blotting analysis. The format is functional, cell-based. The procedure, abridged: as §3
For data set [22], the system named is SW480. Nature of the data set: Downregulation of free beta-catenin protein level in human SW480 cells at 3 to 10 uM after 20 hrs by Western blotting analysis. The format is functional, cell-based.
Data set [23] deals with IEC-6. Nature of the data set: Antagonist activity at Beta-catenin/TCF in rat IEC-6 cells assessed as inhibition of Wnt-3a-induced axin2 expression up to 69 uM preincubated for 6 hrs followed by Wnt-3a induction measured after 12 hrs by qPCR analysis. The format is cell-based. In short, it runs like this: as §2
Data set [24] concerns IEC-6. Kind of data set: Antagonist activity at Beta-catenin/TCF in rat IEC-6 cells assessed as inhibition of Wnt-3a-induced lgr5 expression up to 69 uM preincubated for 6 hrs followed by Wnt-3a induction measured after 12 hrs by qPCR analysis. The format is cell-based. In short, it runs like this:
as §2

Data set [25] deals with IEC-6. Kind of data set: Antagonist activity at Beta-catenin/TCF in rat IEC-6 cells assessed as inhibition of Wnt-3a-induced axin2 expression up to 179 uM preincubated for 6 hrs followed by Wnt-3a induction measured after 12 hrs by qPCR analysis. The format is cell-based. The procedure, abridged:
as §2

In data set [26] the test system is RKO. Nature of the data set: Antiproliferative activity against human RKO cells assessed as inhibition of colony formation at 0.3 to 0.5 uM after 2 weeks by crystal violet staining-based assay. The format is functional, cell-based. The procedure, abridged:
(§6)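 Cells seeded in medium with 10% serum containing the test compound, kept in the dark; surviving colonies counted two weeks after plating. Colony counts are from two independent experiments at each concentration, each run in triplicate.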

Data set [27] deals with DLD-1. Nature of the data set: Antiproliferative activity against human DLD1 cells assessed as inhibition of colony formation at 0.3 to 0.5 uM after 2 weeks by crystal violet staining-based assay. The format is functional, cell-based. The procedure, abridged: as §6

`CCN(CC)CCOc1ccc(-c2nc3c(=O)n(C)c(=O)nc-3n(-c3ccccc3)n2)cc1`: the remaining at 1 h, 1 µM in [1] was 31.8%. Besides, in data set [2], the remaining at 0.5 h, 1 µM was found to be 70.7%. The half-maximal inhibitory concentration (IC50) worked out at 0.3 µM in data set [3] and 0.26 µM in [5]. Besides, the Stability in the data set on Liver [4] turned out to be 110%. The t1/2 in the data set with Liver [6] was found to be 34.7 min. For the same compound, the remaining at 10 min, 1 µM in data set [7] worked out at 92.2%.

For the compound `COc1ccc(-c2nc3c(=O)n(C)c(=O)nc-3n(C)n2)cc1`, the IC50 in [3] amounted to 2.67 µM; in data set [5], 1.53 µM. The outcome with DLD-1 [8] and with DLD-1 [9] was Active.

In the case of `COc1ccc(-c2nc3c(=O)n(C)c(=O)nc-3n(-c3ccccc3)n2)cc1`, the IC50 in data set [3] stood at 2.67 µM; in data set [5] it was 2.1 µM.

For the compound `CCN(CC)CCOc1ccc(-c2nc3c(=O)n(C)c(=O)nc-3n(C)n2)cc1`, the inhibition result in the data set with IEC-6 [10] and in the data set on IEC-6 [11] was “inactive” throughout.

With `COc1ccc(-c2nc3c(=O)n(C)c(=O)nc-3n(CCO)n2)cc1`, the inhibition result with IEC-6 [12] and with IEC-6 [13] was “inactive” in each case.

With `Cn1nc(-c2ccc(Cl)cc2)nc2c(=O)n(C)c(=O)nc1-2`, the inhibition entry in the data set with DLD-1 [14] and in the data set with RKO [15] was “Active” each time. The Activity result in the data set with SW480 [16] is “Dose-dependent effect”. The IC50 worked out at 1.77 µM in data set [3] and 1.53 µM in [5]. The result (in the data set with DLD-1 [8]; in data set [18]; with SW480 [19]; in [20]; with DLD-1 [9]; with DLD-1 [21]) was Active. In the data set on SW480 [22], the outcome was Active. The result (in data set [17]; in the data set on HEK-293T) was inactive.

For the compound `Oc1nc(-c2ccc(C(F)(F)F)cc2)nc2c1CSCC2`, the IC50 was found to be 0.64 µM in [3] and 2.9 µM in data set [5].

For the compound `CCN(CC)CCOc1ccc(-c2nnc3c(n2)c(=O)n(C)c(=O)n3C)cc1`, the inhibition entry in the data set on IEC-6 [23] and with IEC-6 [24] was “inactive” throughout.

For `CCN(CC)CCOc1ccc(-c2nnc3c(n2)c(=O)n(C)c(=O)n3-c2ccccc2)cc1`, the inhibition result in the data set with IEC-6 [25] was “Active”. Further, the IC50 in data set [5] was determined as 165 µM.

With `COc1c(C[C@@H](C)OC(=O)Oc2ccc(O)cc2)c2c3c(C[C@@H](C)OC(=O)c4ccccc4)c(OC)c(=O)c4c(O)cc(OC)c(c5c(OC)cc(O)c(c1=O)c52)c43` [CALPHOSTIN C], the results for the IC50 in data set [3] and in data set [5] were 0.55 µM and 0.39 µM, respectively.

With `Cn1ncnc2c(=O)n(C)c(=O)nc1-2`, the inhibition result in the data set on RKO [26] and with DLD-1 [27] was “Active” each time. For the same compound, the 50% inhibitory concentration (IC50) in [3] came out at 0.33 µM; in data set [5], 0.29 µM.

Usually IC50 stands for the point on the concentration scale where inhibition reaches its midpoint.
